# Experimental data taken from ChEMBL document CHEMBL5360562 (Eur J Med Chem, 2023).
# Experiments:
# [1] = test system: Acinetobacter baumannii; experiment: Antibacterial activity against Acinetobacter baumannii AB5075 assessed as reduction in bacterial growth incubated for 16 hrs by broth microdilution method; format: functional
# [2] = test system: Acinetobacter baumannii; experiment: Potentiation of Clarithromycin antibacterial activity against Acinetobacter baumannii AB5075 assessed as clarithromycin MIC at 30 uM incubated for 16 hrs by broth microdilution method; format: functional
# [3] = test system: Acinetobacter baumannii; experiment: Potentiation of Clarithromycin antibacterial activity against Acinetobacter baumannii AB5075 assessed as clarithromycin MIC at 7.5 uM incubated for 16 hrs by broth microdilution method; format: functional
# [4] = test system: Acinetobacter baumannii; experiment: Potentiation of Clarithromycin antibacterial activity against Acinetobacter baumannii AB5075 assessed as clarithromycin MIC at 5 uM incubated for 16 hrs by broth microdilution method; format: functional
# [5] = test system: Acinetobacter baumannii; experiment: Potentiation of Clarithromycin antibacterial activity against Acinetobacter baumannii AB5075 assessed as fold reduction in clarithromycin MIC at 30 uM incubated for 16 hrs by broth microdilution method; format: functional
# In short: (§1)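 Checkerboard-style potentiation by broth microdilution. 6 h day cultures in CAMHB diluted to 5×10^5 CFU/mL. Adjuvant added from 10 mM DMSO stock at fixed concentration throughout. […] Controls: antibiotic alone, adjuvant alone, media only. Incubated stationary at 37 °C for 16 h. MIC is lowest concentration with no visible growth; fold reduction taken against the antibiotic-alone lane.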
# [6] = test system: Acinetobacter baumannii; experiment: Potentiation of Clarithromycin antibacterial activity against Acinetobacter baumannii AB5075 assessed as fold reduction in clarithromycin MIC at 7.5 uM incubated for 16 hrs by broth microdilution method; format: functional; in short: as §1
# [7] = test system: Acinetobacter baumannii; experiment: Potentiation of Clarithromycin antibacterial activity against Acinetobacter baumannii AB5075 assessed as fold reduction in clarithromycin MIC at 5 uM incubated for 16 hrs by broth microdilution method; format: functional; in short: as §1
# [8] = test system: Acinetobacter baumannii; experiment: Potentiation of Clarithromycin antibacterial activity against Acinetobacter baumannii AB5075 assessed as reduction in clarithromycin MIC at 20 uM incubated for 16 hrs by broth microdilution method; format: functional
# [9] = test system: Acinetobacter baumannii; experiment: Potentiation of Clarithromycin antibacterial activity against Acinetobacter baumannii AB5075 assessed as clarithromycin MIC at 10 uM incubated for 16 hrs by broth microdilution method; format: functional
# [10] = test system: Acinetobacter baumannii; experiment: Potentiation of Clarithromycin antibacterial activity against Acinetobacter baumannii AB5075 assessed as fold reduction in clarithromycin MIC at 10 uM incubated for 16 hrs by broth microdilution method; format: functional; in short: as §1
# [11] = Antiproliferative against human HepG2 cells assessed as reduction in cell viability incubated for 24 hrs by XTT assay; format: toxicity, cell-based
# [12] = Therapeutic index, ratio of IC50 for antiproliferative against human HepG2 cells assessed as reduction in cell viability to MIC for potentiation of Clarithromycin antibacterial activity against Acinetobacter baumannii […] assessed as clarithromycin MIC; format: toxicity, cell-based; conditions: read-out: TI
# [13] = test system: Acinetobacter baumannii; experiment: Potentiation of Clarithromycin antibacterial activity against Acinetobacter baumannii AB5075 assessed as clarithromycin MIC at 2.5 uM incubated for 16 hrs by broth microdilution method; format: functional
# [14] = test system: Acinetobacter baumannii; experiment: Potentiation of Clarithromycin antibacterial activity against Acinetobacter baumannii AB5075 assessed as clarithromycin MIC at 1.5 uM incubated for 16 hrs by broth microdilution method; format: functional; in short: as §1
# [15] = test system: Acinetobacter baumannii; experiment: Potentiation of Clarithromycin antibacterial activity against Acinetobacter baumannii AB5075 assessed as fold reduction in clarithromycin MIC at 1.5 uM incubated for 16 hrs by broth microdilution method; format: functional
# [16] = test system: Acinetobacter baumannii; experiment: Potentiation of Clarithromycin antibacterial activity against Acinetobacter baumannii AB967 assessed as clarithromycin MIC at 10 uM incubated for 16 hrs by broth microdilution method; format: functional
# [17] = test system: Acinetobacter baumannii; experiment: Potentiation of Clarithromycin antibacterial activity against Acinetobacter baumannii AB3560 assessed as clarithromycin MIC at 10 uM incubated for 16 hrs by broth microdilution method; format: functional
# [18] = test system: Acinetobacter baumannii; experiment: Potentiation of Clarithromycin antibacterial activity against Acinetobacter baumannii AB3785 assessed as clarithromycin MIC at 10 uM incubated for 16 hrs by broth microdilution method; format: functional
# [19] = test system: Acinetobacter baumannii; experiment: Potentiation of Clarithromycin antibacterial activity against Acinetobacter baumannii AB4498 assessed as clarithromycin MIC at 10 uM incubated for 16 hrs by broth microdilution method; format: functional
# [20] = test system: Acinetobacter baumannii; experiment: Potentiation of Clarithromycin antibacterial activity against Acinetobacter baumannii AB5674 assessed as clarithromycin MIC at 10 uM incubated for 16 hrs by broth microdilution method; format: functional
# [21] = test system: Acinetobacter baumannii; experiment: Potentiation of Clarithromycin antibacterial activity against Acinetobacter baumannii AB5711 assessed as clarithromycin MIC at 10 uM incubated for 16 hrs by broth microdilution method; format: functional
# [22] = test system: Acinetobacter baumannii; experiment: Potentiation of Azithromycin antibacterial activity against Acinetobacter baumannii AB5075 assessed as azithromycin MIC at 30 uM incubated for 16 hrs by broth microdilution method; format: functional
# [23] = test system: Acinetobacter baumannii; experiment: Potentiation of Azithromycin antibacterial activity against Acinetobacter baumannii AB5075 assessed as azithromycin MIC at 20 uM incubated for 16 hrs by broth microdilution method; format: functional
# [24] = test system: Acinetobacter baumannii; experiment: Potentiation of Azithromycin antibacterial activity against Acinetobacter baumannii AB5075 assessed as azithromycin MIC at 10 uM incubated for 16 hrs by broth microdilution method; format: functional
# [25] = test system: Acinetobacter baumannii; experiment: Potentiation of Azithromycin antibacterial activity against Acinetobacter baumannii AB5075 assessed as azithromycin MIC at 7.5 uM incubated for 16 hrs by broth microdilution method; format: functional
# [26] = test system: Acinetobacter baumannii; experiment: Potentiation of erythromycin antibacterial activity against Acinetobacter baumannii AB5075 assessed as erythromycin MIC at 30 uM incubated for 16 hrs by broth microdilution method; format: functional
# [27] = test system: Acinetobacter baumannii; experiment: Potentiation of erythromycin antibacterial activity against Acinetobacter baumannii AB5075 assessed as erythromycin MIC at 20 uM incubated for 16 hrs by broth microdilution method; format: functional
# [28] = test system: Acinetobacter baumannii; experiment: Potentiation of erythromycin antibacterial activity against Acinetobacter baumannii AB5075 assessed as erythromycin MIC at 10 uM incubated for 16 hrs by broth microdilution method; format: functional
# [29] = test system: Acinetobacter baumannii; experiment: Potentiation of erythromycin antibacterial activity against Acinetobacter baumannii AB5075 assessed as erythromycin MIC at 7.5 uM incubated for 16 hrs by broth microdilution method; format: functional
# [30] = test system: Acinetobacter baumannii; experiment: Potentiation of rifampicin antibacterial activity against Acinetobacter baumannii AB5075 assessed as rifampicin MIC at 30 uM incubated for 16 hrs by broth microdilution method; format: functional
# [31] = test system: Acinetobacter baumannii; experiment: Potentiation of rifampicin antibacterial activity against Acinetobacter baumannii AB5075 assessed as rifampicin MIC at 20 uM incubated for 16 hrs by broth microdilution method; format: functional
# [32] = test system: Acinetobacter baumannii; experiment: Potentiation of rifampicin antibacterial activity against Acinetobacter baumannii AB5075 assessed as rifampicin MIC at 10 uM incubated for 16 hrs by broth microdilution method; format: functional
# [33] = test system: Acinetobacter baumannii; experiment: Potentiation of rifampicin antibacterial activity against Acinetobacter baumannii AB5075 assessed as rifampicin MIC at 7.5 uM incubated for 16 hrs by broth microdilution method; format: functional
# In short: (§2)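 A. baumannii AB5075 6 h day cultures in CAMHB subcultured to 5×10^5 CFU/mL; adjuvant added from 10 mM DMSO stock at fixed concentration, then rifampicin (DMSO) twofold serially diluted in adjuvant-containing broth. Antibiotic-alone and adjuvant-alone control lanes.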
# [34] = test system: Acinetobacter baumannii; experiment: Potentiation of rifampicin antibacterial activity against Acinetobacter baumannii AB5075 assessed as rifampicin MIC at 5 uM incubated for 16 hrs by broth microdilution method; format: functional; in short: as §2
# [35] = test system: Acinetobacter baumannii; experiment: Potentiation of rifampicin antibacterial activity against Acinetobacter baumannii AB5075 assessed as fold reduction in rifampicin MIC at 10 uM incubated for 16 hrs by broth microdilution method; format: functional
# [36] = Stability of compound in human plasma assessed as parent compound remaining measured at 4 hrs; format: ADME, cell-free
# In short: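 Compound at 20 μM final in human plasma (from 10 mM DMSO stock), 37 °C; aliquots at 0, 30, 60, 120, 240 min quenched in internal standard in 1:1 ACN/MeOH, centrifuged, supernatant analysed by UPLC-MRM. Peak-area ratio to internal standard expressed as % parent remaining relative to 0 min; half-life calculated.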
# [37] = Metabolic stability in human liver microsomes assessed as parent compound remaining in presence of NADPH measured at 1 hr by UV-UPLC analysis; format: ADME, Microsome
# [38] = test system: Acinetobacter baumannii; experiment: Antibacterial activity against Acinetobacter baumannii AB967 assessed as reduction in bacterial growth incubated for 16 hrs by broth microdilution method; format: functional
# In short: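 Six-hour CAMHB day cultures were diluted to 5×10^5 CFU/mL in CAMHB and dosed from DMSO stocks. Two-fold serial dilutions were made in broth, with a medium-only blank. Plates were incubated stationary at 37 °C for 16 h and read at OD600. The MIC was the lowest concentration giving <10% growth versus the positive control.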
# [39] = test system: Acinetobacter baumannii; experiment: Antibacterial activity against Acinetobacter baumannii AB3785 assessed as reduction in bacterial growth incubated for 16 hrs by broth microdilution method; format: functional
# [40] = test system: Acinetobacter baumannii; experiment: Antibacterial activity against Acinetobacter baumannii AB4498 assessed as reduction in bacterial growth incubated for 16 hrs by broth microdilution method; format: functional
# [41] = test system: Acinetobacter baumannii; experiment: Antibacterial activity against Acinetobacter baumannii AB5711 assessed as reduction in bacterial growth incubated for 16 hrs by broth microdilution method; format: functional
# [42] = test system: Pseudomonas aeruginosa; experiment: Antibacterial activity against Pseudomonas aeruginosa PAO1 assessed as inhibition of bacterial growth incubated for 16 hrs by broth microdilution method; format: functional
# In short: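 Standalone MIC by broth microdilution. 6 h day cultures in cation-adjusted Mueller-Hinton broth (CAMHB) diluted to 5×10^5 CFU/mL. Compound added from 10 mM DMSO stock to 200 μM (highest concentration), then twofold serial dilution. Incubated stationary at 37 °C for 16 h. OD600 read; MIC is lowest concentration with <10% growth versus positive control.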
structure (smiles),measurement,setting,value
Cl.Cl.Nc1nc(-c2cc(F)cc(NC(=O)Nc3cc(F)cc(-c4c[nH]c(N)n4)c3)c2)c[nH]1,MIC,[1],> 200 µM
same,MIC,[2],≤ 0.062 µg/mL
same,MIC,[3],0.25 µg/mL
same,MIC,[4],0.5 µg/mL
same,fold change (FC),[5],>=512
same,fold change (FC),[6],128
same,fold change (FC),[7],64
same,fold change (FC),[8],>=512
same,MIC,"[8]; Acinetobacter baumannii, AB5075",≤ 0.062 µg/mL
same,MIC,[9],0.125 µg/mL
same,fold change (FC),[10],256
same,IC50 at 24 h,[11],> 256 µg/mL
same,selectivity ratio,[12],> 353
same,MIC,[13],1 µg/mL
same,MIC,[14],2 µg/mL
same,fold change (FC),[15],16
same,MIC,[16],≤ 0.062 µg/mL
same,MIC,[17],≤ 0.062 µg/mL
same,MIC,[18],≤ 0.062 µg/mL
same,MIC,[19],≤ 0.062 µg/mL
same,MIC,[20],≤ 0.062 µg/mL
same,MIC,[21],0.125 µg/mL
same,MIC,[22],0.5 µg/mL
same,MIC,[23],1 µg/mL
same,MIC,[24],1 µg/mL
same,MIC,[25],2 µg/mL
same,MIC,[26],0.125 µg/mL
same,MIC,[27],0.25 µg/mL
same,MIC,[28],0.25 µg/mL
same,MIC,[29],1 µg/mL
same,MIC,[30],3 ng/mL
same,MIC,[31],7 ng/mL
same,MIC,[32],0.031 µg/mL
same,MIC,[33],0.06 µg/mL
same,MIC,[34],0.25 µg/mL
same,fold change (FC),[35],32
same,Stability,[36],> 95%
same,Stability,[37],86%
CC[C@H]1OC(=O)[C@H](C)[C@@H](O[C@H]2C[C@@](C)(OC)[C@@H](O)[C@H](C)O2)[C@H](C)[C@@H](O[C@@H]2O[C@H](C)C[C@H](N(C)C)[C@H]2O)[C@](C)(OC)C[C@@H](C)C(=O)[C@H](C)[C@@H](O)[C@]1(C)O [CLARITHROMYCIN],MIC,[38],16 µg/mL
same,MIC,[39],64 µg/mL
same,MIC,[40],64 µg/mL
same,MIC,[41],64 µg/mL
same,MIC,[42],> 200 µM
